Assay [1] has as its system Mycobacterium tuberculosis. In words: Antitubercular activity against Mycobacterium tuberculosis H37Rv assessed as growth inhibition after 21 days by micro-broth dilution method. The following applies: 504 h. It is filed as functional. In general terms: Broth dilution looks for growth in wells or tubes with falling amounts of substance.
Assay [2] concerns HCT-116. In words: Cytotoxicity against human HCT116 cells after 4 days by WST-1 assay. The assay is classed as functional, cell-based. The following applies: HCT-116, 96 h. In a few lines: (§1)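 Cells were cultured in DMEM with 10% fetal calf serum and seeded at 3000 per well. After 24 h they were treated with 100 nM to 50 μM compound, 8 replicates per concentration, for 4 days. Viability was read by WST-1 and reported as IC50.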
(Tetrazolium assays rely on reduction of a dye to a coloured formazan, in cell work by metabolically active cells.)

Assay [3] in a line: Cytotoxicity against human GM637 cells after 4 days by WST-1 assay. The assay is classed as cell-based. The following applies: GM637, 96 h. The procedure, abridged: as §1
The test system of assay [4] is Mycobacterium tuberculosis. In words: Antitubercular activity against Mycobacterium tuberculosis H37Rv assessed as growth inhibition. The assay is classed as functional. In a few lines:
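M. tuberculosis H37Rv grown at 37 °C in Middlebrook 7H9 with 0.05% Tween 80, or on 7H11 agar with OADC. Culture dilutions of about 10^5-10^6 cfu/ml were streaked onto 7H11 plates holding 0.25 µg/mL to 40 µg/mL drug. Plates were incubated at 37 °C for about 21 days, and MIC was read from visual growth.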

Structures are written as SMILES. Values after ≈ are worked out from the molar mass of the structure shown.

For orientation: MIC means the smallest concentration in the dilution series that meets the test's criterion for growth inhibition. For `COc1ccc(CCn2cc(C(=O)C(=O)c3ccc(OC)cc3)nn2)cc1`, the MIC in assay [1] is over 87.6 µM.
One may read the IC50 as the point on the concentration scale where inhibition reaches its midpoint. A higher IC50 goes with lower potency. Regarding `COc1cc(Cn2cc(C(=O)C(=O)c3ccc([N+](=O)[O-])cc3)nn2)cc(OC)c1`, the half-inhibitory concentration (IC50) in assay [2] and in assay [3] was over 50 µM in each case. Also, the MIC in assay [1] is 161 µM (≈ 64 µg/mL).
For the compound `Cc1cc(C)cc(Cn2cc(C(=O)C(=O)c3ccccc3)nn2)c1`, the IC50 in assay [2] and in assay [3] was over 50 µM throughout. Besides, in assay [1], the MIC came to 50 µM (≈ 16 µg/mL).
In the case of `CCCCCCCCn1cc(C(=O)C(=O)c2ccccc2)nn1`, the minimum inhibitory concentration (MIC) in assay [1] is 51 µM (≈ 16 µg/mL).
For `O=C(C(=O)c1cn(Cc2ccccc2)nn1)c1ccccc1`, the IC50 in assay [2] and in assay [3] was over 50 µM in each case. Besides, the MIC in assay [1] was 172 µM (≈ 50 µg/mL).
Consider `Cc1cc(C)cc(Cn2cc(C(=O)Cc3ccccc3)nn2)c1`, for which the 50% inhibitory concentration (IC50) in assay [2] and in assay [3] was over 50 µM each time.
As for `O=C(C(=O)c1ccc(Cl)cc1Cl)c1cn(CCc2ccccc2)nn1`, the IC50 in assay [2] and in assay [3] was over 50 µM each time. For the same compound, the MIC in assay [1] is 13.4 µM (≈ 5.01 µg/mL).
Take `COC(=O)c1ccc(Cn2cc(C(=O)C(=O)c3ccc(Cl)cc3Cl)nn2)o1`: the MIC in assay [1] is 39.2 µM (≈ 16 µg/mL).
As to `COc1ccc(C(=O)C(=O)c2cn(Cc3ccccc3)nn2)cc1`, the IC50 in assay [2] and in assay [3] was over 50 µM throughout. In addition, the minimal inhibitory concentration (MIC) in assay [1] is 7.6 µM (≈ 2.44 µg/mL).
For `O=C(Cc1ccc(Cl)cc1Cl)c1cn(Cc2ccccc2)nn1`, the concentration for half-maximal inhibition (IC50) in assay [2] and in assay [3] was over 50 µM in each case.
Take `O=C(Cc1ccccc1)c1cn(Cc2ccc([N+](=O)[O-])cc2)nn1`: the half-maximal inhibitory concentration (IC50) in assay [2] and in assay [3] was over 50 µM throughout.
`CCCCCCCCn1cc(C(=O)C(=O)c2ccc(Cl)cc2Cl)nn1`: the IC50 in assay [2] and in assay [3] was over 50 µM each time. For the same compound, the MIC in assay [1] is 80.7 µM (≈ 30.9 µg/mL).
As to `COc1cc(Cn2cc(C(=O)C(=O)c3ccccc3)nn2)cc(OC)c1`, the IC50 in assay [2] and in assay [3] was over 50 µM in each case. Also, the MIC in assay [1] stood at 11.4 µM (≈ 4 µg/mL).
Turning to `COc1ccc(CCn2cc(C(=O)Cc3ccc(OC)cc3)nn2)cc1`, the MIC in assay [1] is over 91.1 µM.
`COc1cc(Cn2cc(C(=O)C(=O)c3ccccc3OC)nn2)cc(OC)c1`: the 50% inhibitory concentration (IC50) in assay [2] and in assay [3] was over 50 µM each time. The minimal inhibitory concentration (MIC) in assay [1] is 21 µM (≈ 8.01 µg/mL).
As for `O=C(C(=O)c1ccc(Cl)cc1Cl)c1cn(Cc2ccc([N+](=O)[O-])cc2)nn1`, the 50% inhibitory concentration (IC50) in assay [2] and in assay [3] was over 50 µM each time. Further, in assay [1], the minimum inhibitory concentration (MIC) was 79 µM (≈ 32 µg/mL).
In the case of `COc1cc(Cn2cc(C(=O)C(=O)c3ccc(Cl)cc3Cl)nn2)cc(OC)c1`, the IC50 in assay [2] and in assay [3] was over 50 µM in each case. Also, the minimal inhibitory concentration (MIC) in assay [1] was determined as 9.51 µM (≈ 4 µg/mL).
As to `O=C(Cc1ccccc1)c1cn(Cc2ccccc2)nn1`, the IC50 in assay [2] and in assay [3] was over 50 µM in each case.
Turning to `O=C(C(=O)c1ccc(Cl)cc1Cl)c1cn(C2CCCCC2)nn1`, in assay [1], the minimum inhibitory concentration (MIC) turned out to be 43.7 µM (≈ 15.4 µg/mL).
As for `O=C(C(=O)c1cn(Cc2ccccc2)nn1)c1ccc([N+](=O)[O-])cc1`, the half-inhibitory concentration (IC50) in assay [2] and in assay [3] was over 50 µM each time. The MIC in assay [1] stood at 95.1 µM (≈ 32 µg/mL).
For the compound `COc1ccc(C(=O)C(=O)c2cn(CCc3ccccc3)nn2)cc1`, the IC50 in assay [2] and in assay [3] was over 50 µM in each case. For the same compound, the minimum inhibitory concentration (MIC) in assay [1] was over 95.4 µM.
For `CCCCCCCCn1cc(C(=O)Cc2ccc(Cl)cc2Cl)nn1`, in assay [1], the MIC was found to be 20.9 µM (≈ 7.7 µg/mL).
Same read-out and setting: then `NNC(=O)c1ccncc1` [ISONIAZID], with 0.4 µM (≈ 0.0549 µg/mL).
As to `O=C(C(=O)c1cn(Cc2ccc([N+](=O)[O-])cc2)nn1)c1ccccc1`, the IC50 in assay [2] and in assay [3] was over 50 µM in each case. For the same compound, the MIC in assay [1] stood at 11.9 µM (≈ 4 µg/mL).
On to `COc1ccccc1C(=O)C(=O)c1cn(Cc2ccccc2)nn1`, for which the IC50 in assay [2] and in assay [3] was over 50 µM each time. Moreover, in assay [1], the minimal inhibitory concentration (MIC) came out at 12.4 µM (≈ 4 µg/mL).
As to `COc1ccc(CC(=O)c2cn(CCc3ccccc3)nn2)cc1`, the MIC in assay [1] was over 112 µM.
With `O=C(Cc1ccc(Cl)cc1Cl)c1cn(CCc2ccccc2)nn1`, the MIC in assay [1] is over 88.8 µM.
`O=C(C(=O)c1ccc(Cl)cc1Cl)c1cn(Cc2ccccc2)nn1`: the IC50 in assay [2] and in assay [3] was over 50 µM throughout. Also, the minimum inhibitory concentration (MIC) in assay [1] worked out at 6.9 µM (≈ 2.49 µg/mL).
As for `CCCCCCCCn1cc(C(=O)Cc2ccccc2)nn1`, the IC50 in assay [2] and in assay [3] was over 50 µM each time.
Regarding `CCCCCCCCc1cn(CC(=O)OCC)nn1`, the minimum inhibitory concentration (MIC) in assay [4] was 1.9 µg/mL (≈ 7.11 µM).

The values are drawn from ChEMBL document CHEMBL2434843, “Synthesis and evaluation of α-ketotriazoles and α,β-diketotriazoles as inhibitors of Mycobacterium tuberculosis” (Eur J Med Chem, 2013).
